Series [1] relates to MDA-MB-231. Briefly: Induction of autophagy in human MDA-MB-231 cells assessed as decrease in p62 levels at 2 times IC50 after 24 to 48 hrs by immunoblot analysis. In kind it is functional, cell-based. In short, it runs like this:
(§1)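 Cells seeded at 2.5 × 10^5/well, treated 24 h later at 1/2 IC50, IC50 and 2× IC50 (legend says 24 h, methods 48 h). Controls: MG132 4.76 μg/mL, BafA1 0.1 μg/mL, DMSO. Lysed in RIPA with protease inhibitors, BCA protein assay, 30 μg on 15% Tris/glycine SDS-PAGE. Blotted for LC3-I/II, p62 and polyubiquitinated proteins with HRP secondary and ECL detection.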

A short description of series [2]: Cytotoxicity against human U87MG cells assessed as decrease in cell viability after 48 hrs by MTT assay. In kind it is functional, cell-based, U-87MG ATCC. Conditions: U-87 MG. In short, it runs like this: (§2)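 Cells kept in DMEM/F12 with 10% FBS, 2 mM glutamine, penicillin/streptomycin at 37 °C, 5% CO2; exponential-phase cells seeded at 1 × 10^4/well for 24 h. Treated at 0.2, 2 and 20 μg/mL for 48 h at 37 °C; vehicle controls = 100% viability. Formazan dissolved in DMSO, read at 570 nm (620 nm reference). IC50 by four-parameter logistic fit, ≥3 independent measurements, ±95% CI.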
For orientation: Tetrazolium dyes change colour on reduction, which living cells bring about.

Series [3] deals with MDA-MB-231. In words: Induction of autophagy in human MDA-MB-231 cells assessed as conversion of LC3-1 to LC3-2 at IC50 to 2 times IC50 after 24 to 48 hrs by immunoblot analysis. In kind it is functional, cell-based. In short, it runs like this:
as §1

Series [4] in a line: Cytotoxicity against human A549 cells assessed as decrease in cell viability after 48 hrs by MTT assay. In kind it is functional, cell-based. Conditions: A549, 48 h. In short, it runs like this: as §2
Series [5] is filed under the species Homo sapiens. In words: Induction of autophagy in human 253JBV cells assessed as conversion of LC3-1 to LC3-2 at IC50 to 2 times IC50 after 24 to 48 hrs by immunoblot analysis. In kind it is functional, cell-based. In short, it runs like this: as §1
In general terms: Immunoblotting shows a protein as a band on a membrane.

The species entered for series [6] is Homo sapiens. In words: Induction of autophagy in human 253JBV cells assessed as decrease in polyubiquitinated protein levels at IC50 after 24 to 48 hrs by immunoblot analysis. In kind it is functional, cell-based. The procedure, abridged:
as §1

Series [7] can be described thus: Cytotoxicity against human MDA-MB-231 cells assessed as decrease in cell viability after 48 hrs by MTT assay. In kind it is functional, cell-based. Conditions: MDA-MB-231, 48 h. The procedure, abridged: as §2
The nature of series [8]: Cytotoxicity against human MPanc96 cells assessed as decrease in cell viability after 48 hrs by MTT assay. In kind it is functional, cell-based. Conditions: MPANC96, 48 h. In short, it runs like this:
as §2

The nature of series [9]: Cytotoxicity against human 253JBV cells assessed as decrease in cell viability after 48 hrs by MTT assay. In kind it is functional, cell-based. The procedure, abridged:
as §2

Series [10] is filed under the species Homo sapiens. In words: Induction of autophagy in human 253JBV cells assessed as vacuole formation at 20 ug/ml after 48 hrs by microscopy. In kind it is functional, cell-based. In short, it runs like this: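 Bladder cells grown 48 h untreated or with 20 μg/mL test agent, then inspected for morphology and vacuoles by inverted light microscopy against the control group.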

Series [11] can be described thus: Cytotoxicity against human MCF7 cells assessed as decrease in cell viability after 48 hrs by MTT assay. The series is classed as functional, cell-based. As to conditions: MCF7, 48 h. In short, it runs like this:
as §2

Series [12] is filed under the species Homo sapiens. In words: Induction of autophagy in human 253JBV cells assessed as decrease in p62 levels at 2 times IC50 after 24 to 48 hrs by immunoblot analysis. In kind it is functional, cell-based. The procedure, abridged:
as §1

Series [13] has as its system HeLa. In words: Induction of autophagy in human HeLa cells assessed as conversion of LC3-1 to LC3-2 at IC50 to 2 times IC50 after 24 to 48 hrs by immunoblot analysis. The series is classed as functional, cell-based. The procedure, abridged: as §1
The subject of series [14] is HeLa. In words: Induction of autophagy in human HeLa cells assessed as decrease in p62 levels at IC50 after 24 to 48 hrs by immunoblot analysis. The series is classed as functional, cell-based. In short, it runs like this: as §1
Series [15] deals with MDA-MB-231. In words: Induction of autophagy in human MDA-MB-231 cells assessed as decrease in polyubiquitinated protein levels at IC50 to 2 times IC50 after 24 to 48 hrs by immunoblot analysis. In kind it is functional, cell-based. In short, it runs like this: as §1
Series [16] in a line: Cytotoxicity against human PC3 cells assessed as decrease in cell viability after 48 hrs by MTT assay. In kind it is functional, cell-based. As to conditions: PC-3, 48 h. In short, it runs like this:
as §2

Series [17] can be described thus: Cytotoxicity against human Caco2 cells assessed as decrease in cell viability after 48 hrs by MTT assay. The series is classed as functional, cell-based. As to conditions: Caco-2, 48 h. The procedure, abridged:
as §2

Series [18] in a line: Cytotoxicity against human HeLa cells assessed as decrease in cell viability after 48 hrs by MTT assay. In kind it is functional, cell-based. In short, it runs like this: as §2
Series [19] deals with HeLa. In words: Induction of autophagy in human HeLa cells assessed as decrease in p62 levels at IC50 after 24 to 48 hrs by immunoblot analysis.
Series [20] is described as follows: Cytotoxicity against HEK293 cells assessed as decrease in cell viability after 48 hrs by MTT assay. The series is classed as toxicity, cell-based. Conditions: human. In short, it runs like this: as §2

The source made the active and inactive calls. The calls are words filed in the database; no cut-off is given here.

As usually defined, the IC50 is the point on the concentration scale where inhibition reaches its midpoint. Consider `C/C(=C\CC/C(C)=C/Cc1cc(C(=O)O)ccc1N)CC/C=C(\C)CC/C=C(\C)CCC(=O)O`, for which the outcome with MDA-MB-231 [1], with MDA-MB-231 [3], in the series filed under Homo sapiens [5], in the series listed under Homo sapiens [6], in the series listed under Homo sapiens [10] and in the series filed under Homo sapiens [12] was Active. The outcome in the series with HeLa [13], with HeLa [14], with MDA-MB-231 [15] and in the series with HeLa [19] was Active. Besides, the half-inhibitory concentration (IC50) was above 42.8 µM in [2]; 25.8 µM in series [4]; 12.9 µM in series [7]; 36.4 µM in series [8]; 36.5 µM in series [9]; above 42.8 µM in [11]. The results for the IC50 in series [16], in series [17] and in series [18] were 42.3 µM, 25.9 µM and 18.2 µM, respectively. Further, in series [20], the IC50 at 48 h was 6.45 µM.
On to `C=C1C(=O)O[C@@H]2C3O[C@]3(C)CC/C=C(\C)CC[C@@H]12` (stereo not given in full), for which the IC50 is 4.86 µM in series [2]; 22 µM in series [4]; 4.36 µM in series [7]; 20.3 µM in series [8]; 25.3 µM in [9]; 27.7 µM in series [11]. The IC50 was 13 µM in series [16], 23.4 µM in [17] and 23.1 µM in series [18]. The half-inhibitory concentration (IC50) at 48 h in [20] was found to be 3.1 µM.

Values taken from ChEMBL document CHEMBL3853311, “Deuterium-Labeled Precursor Feeding Reveals a New pABA-Containing Meroterpenoid from the Mango Pathogen Xanthomonas citri pv. mangiferaeindicae” (J Nat Prod, 2016).
